Assay results as given in ChEMBL document CHEMBL4689842, “EUbOPEN Chemogenomics Library wave 1” (2021).

System: U2OS
Experiment: Multiplex assay against U2OS
Type: toxicity, cell-based
Conditions: human
Summary of the method: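 Hoechst33342, BioTracker Green Microtubule Cytoskeleton Dye, MitoTracker Red and Annexin V Alexa Fluor 680 were added to live cells at seeding, and imaging on a CQ1 microscope at 37°C and 5% CO2 followed compound addition. Gating by CellPathfinder machine learning separated cells into Hoechst high-intensity objects or normal cells, then normal cells into healthy, pyknosed or fragmented nuclei, then pyknosed cells into mitotic or apoptotic. Per cents of healthy-nucleus cells are reported for the tubulin, mitochondrial-mass and membrane-permeability phenotypes.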

[1] = 12 h, 1 µM, compound concentration 1 uM, replicate 1
[2] = 12 h, 1 µM, compound concentration 1 uM, replicate 2
[3] = 12 h, 10 µM, compound concentration 10 uM, replicate 1
[4] = 12 h, 10 µM, compound concentration 10 uM, replicate 2
[5] = 24 h, 1 µM, compound concentration 1 uM, replicate 1
[6] = 24 h, 1 µM, compound concentration 1 uM, replicate 2
[7] = 24 h, 10 µM, compound concentration 10 uM, replicate 1
[8] = 24 h, 10 µM, compound concentration 10 uM, replicate 2

CC(C)CC(=O)Nc1[nH]nc2c1CN(C(=O)C1CCN(C)CC1)C2(C)C [PHA-793887]
Population Apoptotic (%) [1]: 25% | Population Fragmented Nuclei (%) [1]: 3% | Population Healthy Nuclei (%) [1]: 92% | Population Hoechst High Intensity Objects (%) [1]: 1% | Population Membrane Permeable-Phenotype (%) [1]: 8% | Population Mitochondria Different-Phenotype (%) [1]: 30% | Population Mitotic Cells (%) [1]: 75% | Population Normal (%) [1]: 98% | Population Tubulin-Different-Phenotype (%) [1]: 30% | Total Cell Count [1]: 161 | Population Apoptotic (%) [2]: 20% | Population Fragmented Nuclei (%) [2]: 8% | Population Healthy Nuclei (%) [2]: 87% | Population Hoechst High Intensity Objects (%) [2]: 11% | Population Membrane Permeable-Phenotype (%) [2]: 9% | Population Mitochondria Different-Phenotype (%) [2]: 39% | Population Mitotic Cells (%) [2]: 80% | Population Normal (%) [2]: 88% | Population Pyknosed Nuclei (%) [2]: 4% | Population Tubulin-Different-Phenotype (%) [2]: 35% | Total Cell Count [2]: 87 | Population Apoptotic (%) [3]: 72% | Population Fragmented Nuclei (%) [3]: 17% | Population Healthy Nuclei (%) [3]: 68% | Population Hoechst High Intensity Objects (%) [3]: 3% | Population Membrane Permeable-Phenotype (%) [3]: 12% | Population Mitochondria Different-Phenotype (%) [3]: 29% | Population Mitotic Cells (%) [3]: 28% | Population Normal (%) [3]: 96% | Population Pyknosed Nuclei (%) [3]: 13% | Population Tubulin-Different-Phenotype (%) [3]: 32% | Total Cell Count [3]: 188 | Population Apoptotic (%) [4]: 50% | Population Fragmented Nuclei (%) [4]: 11% | Population Healthy Nuclei (%) [4]: 78% | Population Hoechst High Intensity Objects (%) [4]: 14% | Population Membrane Permeable-Phenotype (%) [4]: 21% | Population Mitochondria Different-Phenotype (%) [4]: 34% | Population Mitotic Cells (%) [4]: 50% | Population Normal (%) [4]: 85% | Population Pyknosed Nuclei (%) [4]: 10% | Population Tubulin-Different-Phenotype (%) [4]: 26% | Total Cell Count [4]: 136 | Population Apoptotic (%) [5]: 22% | Population Fragmented Nuclei (%) [5]: 5% | Population Healthy Nuclei (%) [5]: 91% | Population Hoechst High Intensity Objects (%) [5]: 1% | Population Membrane Permeable-Phenotype (%) [5]: 3% | Population Mitochondria Different-Phenotype (%) [5]: 24% | Population Mitotic Cells (%) [5]: 77% | Population Normal (%) [5]: 98% | Population Pyknosed Nuclei (%) [5]: 3% | Population Tubulin-Different-Phenotype (%) [5]: 29% | Total Cell Count [5]: 148 | Population Apoptotic (%) [6]: 50% | Population Fragmented Nuclei (%) [6]: 9% | Population Healthy Nuclei (%) [6]: 85% | Population Hoechst High Intensity Objects (%) [6]: 2% | Population Membrane Permeable-Phenotype (%) [6]: 9% | Population Mitochondria Different-Phenotype (%) [6]: 43% | Population Mitotic Cells (%) [6]: 50% | Population Normal (%) [6]: 97% | Population Pyknosed Nuclei (%) [6]: 4% | Population Tubulin-Different-Phenotype (%) [6]: 34% | Total Cell Count [6]: 82 | Population Apoptotic (%) [7]: 72% | Population Fragmented Nuclei (%) [7]: 9% | Population Healthy Nuclei (%) [7]: 73% | Population Hoechst High Intensity Objects (%) [7]: 4% | Population Membrane Permeable-Phenotype (%) [7]: 24% | Population Mitochondria Different-Phenotype (%) [7]: 45% | Population Mitotic Cells (%) [7]: 27% | Population Normal (%) [7]: 95% | Population Pyknosed Nuclei (%) [7]: 17% | Population Tubulin-Different-Phenotype (%) [7]: 33% | Total Cell Count [7]: 287 | Population Apoptotic (%) [8]: 55% | Population Fragmented Nuclei (%) [8]: 19% | Population Healthy Nuclei (%) [8]: 69% | Population Hoechst High Intensity Objects (%) [8]: 16% | Population Membrane Permeable-Phenotype (%) [8]: 21% | Population Mitochondria Different-Phenotype (%) [8]: 36% | Population Mitotic Cells (%) [8]: 44% | Population Normal (%) [8]: 83% | Population Pyknosed Nuclei (%) [8]: 10% | Population Tubulin-Different-Phenotype (%) [8]: 29% | Total Cell Count [8]: 172
